Data reported in ChEMBL document CHEMBL1926565, “Synthesis, antiproliferative activities and telomerase inhibition evaluation of novel asymmetrical 1,2-disubstituted amidoanthraquinone derivatives” (Eur J Med Chem, 2012).

Experiments:
Type in all cases: functional
NCI-H460 [1] = assay: Cytotoxicity against human NCI-H460 cells assessed as cellular growth at 10 uM
In short: (§1)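 Single-dose screen run by the NCI across its 60-human-tumour-cell-line panel; growth recorded for each cell line.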

RXF 393 [2] = assay: Cytotoxicity against human RXF393 cells assessed as cellular growth at 10 uM; in short: as §1
DU-145 = assay: Cytotoxicity against human DU145 cells assessed as cellular growth at 10 uM; in short: as §1
SK-MEL-28 [3] = assay: Cytotoxicity against human SK-MEL-28 cells assessed as cellular growth at 10 uM; in short: as §1
A549 = assay: Cytotoxicity against human A549 cells assessed as cellular growth at 10 uM; in short: as §1
SNB-75 = assay: Cytotoxicity against human SNB75 cells assessed as cellular growth at 10 uM
SK-MEL-5 = assay: Cytotoxicity against human SK-MEL-5 cells assessed as cellular growth at 10 uM
NCI-H322M [4] = assay: Cytotoxicity against human NCI-H322M cells assessed as cellular growth at 10 uM; in short: as §1
LOX IMVI [5] = assay: Cytotoxicity against human LOXIMVI cells assessed as cellular growth at 10 uM; in short: as §1
OVCAR-5 [6] = assay: Cytotoxicity against human OVCAR5 cells assessed as cellular growth at 10 uM; in short: as §1
HOP-92 = assay: Cytotoxicity against human HOP92 cells assessed as cellular growth at 10 uM; in short: as §1
SK-MEL-2 = assay: Cytotoxicity against human SK-MEL-2 cells assessed as cellular growth at 10 uM; in short: as §1
T47D = assay: Cytotoxicity against human T47D cells assessed as cellular growth at 10 uM
SR = assay: Cytotoxicity against human SR cells assessed as cellular growth at 10 uM
NCI-H226 = assay: Cytotoxicity against human NCI-H226 cells assessed as cellular growth at 10 uM; in short: as §1
HCC 2998 [7] = assay: Cytotoxicity against human HCC2998 cells assessed as cellular growth at 10 uM; in short: as §1
ACHN [8] = assay: Cytotoxicity against human ACHN cells assessed as cellular growth at 10 uM; in short: as §1
A498 [9] = assay: Cytotoxicity against human A498 cells assessed as cellular growth at 10 uM; in short: as §1
U-251 [10] = assay: Cytotoxicity against human U251 cells assessed as cellular growth at 10 uM
SK-OV-3 = assay: Anticancer activity against human SKOV3 cells
In short: (§2)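 NCI 60-human-tumour-cell-line panel. Selected analogues were first run at one dose, then some were carried into multi-dose testing. GI50 (50% growth inhibition), TGI (total growth inhibition) and LC50 (50% cell kill) were read as values interpolated where the dose–response curves cross these levels.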

HOP-62 = assay: Anticancer activity against human HOP62 cells; in short: as §2
BT-549 = assay: Anticancer activity against human BT549 cells; in short: as §2
HCC 2998 [11] = assay: Anticancer activity against human HCC2998 cells; in short: as §2
EKVX = assay: Anticancer activity against human EKVX cells; in short: as §2
ACHN [12] = assay: Anticancer activity against human ACHN cells; in short: as §2
OVCAR-4 = assay: Anticancer activity against human OVCAR4 cells; in short: as §2
UACC-257 = assay: Anticancer activity against human UACC257 cells
SF-295 = assay: Anticancer activity against human SF295 cells; in short: as §2
A498 [13] = assay: Anticancer activity against human A498 cells; in short: as §2
PC-3 = assay: Anticancer activity against human PC3 cells; in short: as §2
MDA-MB-231 = assay: Anticancer activity against human MDA-MB-231 cells; in short: as §2
TK-10 = assay: Anticancer activity against human TK10 cells
NCI-H322M [14] = assay: Anticancer activity against human NCI-H322M cells; in short: as §2
SK-MEL-28 [15] = assay: Anticancer activity against human SK-MEL-28 cells; in short: as §2
IGROV-1 = assay: Anticancer activity against human IGROV1 cells; in short: as §2
MDA-MB-435 = assay: Anticancer activity against human MDA-MB-435 cells; in short: as §2
SN12C = assay: Anticancer activity against human SN12C cells; in short: as §2
RXF 393 [16] = assay: Anticancer activity against human RXF393 cells; in short: as §2
CAKI-1 = assay: Anticancer activity against human Caki1 cells; in short: as §2
NCI-H460 [17] = assay: Anticancer activity against human NCI-H460 cells; in short: as §2
OVCAR-5 [18] = assay: Anticancer activity against human OVCAR5 cells; in short: as §2
OVCAR-3 = assay: Anticancer activity against human OVCAR3 cells; in short: as §2
LOX IMVI [19] = assay: Anticancer activity against human LOXIMVI cells; in short: as §2
SNB-19 = assay: Anticancer activity against human SNB19 cells; details: read-out: LC50 (the source's name)
In short: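 Tested by the NCI in its 60-human-tumour-cell-line panel. Dose-response curves were run, and GI₅₀ (50% growth inhibition), TGI (total growth inhibition) and LC₅₀ (50% cell killing) were read as interpolated concentrations where the curves cross those levels.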

K562 = assay: Anticancer activity against human K562 cells; in short: as §2
SW-620 = assay: Anticancer activity against human SW620 cells
MDA-MB-468 = assay: Anticancer activity against human MDA-MB-468 cells; in short: as §2
U-251 [20] = assay: Anticancer activity against human U251 cells
UO-31 = assay: Anticancer activity against human UO31 cells
[21] = read-out: LC50 (the source's name)

Cc1ccc(C(=O)Nc2ccc3c(c2NC(=O)c2ccc(C)cc2)C(=O)c2ccccc2C3=O)cc1
Activity (NCI-H460 [1]): 88.62% | Activity (RXF 393 [2]): 88.25% | Activity (DU-145): 95.93% | Activity (SK-MEL-28 [3]): 99.46% | Activity (A549): 90.46% | Activity (SNB-75): 102.26% | Activity (SK-MEL-5): 94.04% | Activity (NCI-H322M [4]): 97.74% | Activity (LOX IMVI [5]): 84.41% | Activity (OVCAR-5 [6]): 110.18% | Activity (HOP-92): 91.21% | Activity (SK-MEL-2): 100.65% | Activity (T47D): 100% | Activity (SR): 87.69% | Activity (NCI-H226): 91.14% | Activity (HCC 2998 [7]): 84.68% | Activity (ACHN [8]): 112.43% | Activity (A498 [9]): 124.08% | Activity (U-251 [10]): 91.73%

Cc1ccc(C(=O)Nc2c(NC(=O)CN3CCN(C)CC3)ccc3c2C(=O)c2ccccc2C3=O)cc1
Activity (NCI-H460 [1]): 37.47% | Activity (RXF 393 [2]): 68.84% | Activity (DU-145): 82.12% | GI50 (SK-OV-3): > 100 µM | TGI (SK-OV-3): > 100 µM | CC50 (SK-OV-3; [21]): > 100 µM | GI50 (HOP-62): > 100 µM | LC50 (50% cell kill) (HOP-62): > 100 µM | TGI (HOP-62): > 100 µM | GI50 (BT-549): > 100 µM | TGI (BT-549): > 100 µM | CC50 (BT-549; [21]): > 100 µM | GI50 (HCC 2998 [11]): 3 µM | TGI (HCC 2998 [11]): > 100 µM | CC50 (HCC 2998 [11]; [21]): > 100 µM | TGI (EKVX): > 100 µM | CC50 (EKVX; [21]): > 100 µM | TGI (ACHN [12]): > 100 µM | CC50 (ACHN [12]; [21]): > 100 µM | Activity (SK-MEL-28 [3]): -57.56% | Activity (A549): 83.89% | TGI (OVCAR-4): > 100 µM | CC50 (OVCAR-4; [21]): > 100 µM | GI50 (UACC-257): 2.23 µM | TGI (UACC-257): 5.81 µM | CC50 (UACC-257; [21]): > 100 µM | GI50 (SF-295): > 100 µM | TGI (SF-295): > 100 µM | CC50 (SF-295; [21]): > 100 µM | GI50 (A498 [13]): > 100 µM | TGI (A498 [13]): > 100 µM | CC50 (A498 [13]; [21]): > 100 µM | TGI (PC-3): > 100 µM | CC50 (PC-3; [21]): > 100 µM | GI50 (MDA-MB-231): 3.3 µM | TGI (MDA-MB-231): > 100 µM | CC50 (MDA-MB-231; [21]): > 100 µM | GI50 (TK-10): > 100 µM | TGI (TK-10): > 100 µM | CC50 (TK-10; [21]): > 100 µM | Activity (SNB-75): 82.17% | GI50 (NCI-H322M [14]): > 100 µM | LC50 (50% cell kill) (NCI-H322M [14]): > 100 µM | TGI (NCI-H322M [14]): > 100 µM | GI50 (SK-MEL-28 [15]): 1.87 µM | GI50 (IGROV-1): > 100 µM | TGI (IGROV-1): > 100 µM | CC50 (IGROV-1; [21]): > 100 µM | Activity (SK-MEL-5): 41.3% | GI50 (MDA-MB-435): 3.13 µM | TGI (MDA-MB-435): > 100 µM | CC50 (MDA-MB-435; [21]): > 100 µM | TGI (SN12C): > 100 µM | CC50 (SN12C; [21]): > 100 µM | Activity (NCI-H322M [4]): 72.6% | Activity (LOX IMVI [5]): 1.24% | Activity (OVCAR-5 [6]): 106.66% | TGI (RXF 393 [16]): > 100 µM | CC50 (RXF 393 [16]; [21]): > 100 µM | TGI (CAKI-1): > 100 µM | CC50 (CAKI-1; [21]): > 100 µM | Activity (HOP-92): 90.68% | Activity (SK-MEL-2): 123.64% | GI50 (NCI-H460 [17]): 3.36 µM | LC50 (50% cell kill) (NCI-H460 [17]): > 100 µM | TGI (NCI-H460 [17]): > 100 µM | GI50 (OVCAR-5 [18]): > 100 µM | TGI (OVCAR-5 [18]): > 100 µM | CC50 (OVCAR-5 [18]; [21]): > 100 µM | GI50 (OVCAR-3): 2.43 µM | CC50 (OVCAR-3; [21]): > 100 µM | Activity (T47D): 52.62% | TGI (LOX IMVI [19]): > 100 µM | CC50 (LOX IMVI [19]; [21]): > 100 µM | CC50 (SNB-19): > 100 µM | Activity (SR): -43.7% | Activity (NCI-H226): 93.87% | Activity (HCC 2998 [7]): 28.97% | GI50 (K562): 2.09 µM | Activity (ACHN [8]): 49.87% | TGI (SW-620): > 100 µM | CC50 (SW-620; [21]): > 100 µM | GI50 (MDA-MB-468): 2.58 µM | TGI (MDA-MB-468): > 100 µM | CC50 (MDA-MB-468; [21]): > 100 µM | Activity (A498 [9]): 67.36% | GI50 (U-251 [20]): 3.64 µM | TGI (U-251 [20]): > 100 µM | CC50 (U-251 [20]; [21]): > 100 µM | Activity (U-251 [10]): 22.38% | TGI (UO-31): > 100 µM | CC50 (UO-31; [21]): > 100 µM
